{"data": "Experimental data gathered from unrelated publications", "JAK2": "Tyrosine-protein kinase JAK2 (JAK2, Homo sapiens, UniProt O60674)", "JAK2 JH1": "Tyrosine-protein kinase JAK2, JH1 (JAK2, Homo sapiens, UniProt O60674)", "note": "Each line is one published result; the experiments were not run side by side."}
{"Compound": "CC(C)S(=O)(=O)c1ccc2nccc(Nc3ccc4sc(C5CCCC5)nc4c3)c2c1", "target": "JAK2", "effect on": "enzyme activity", "action": "inhibitor", "concentration": "1 µM", "measurement": "activity vs control", "value": "98%"}
{"Compound": "N#Cc1ccc(NC(=O)Nc2ccccc2)cc1", "target": "JAK2 JH1", "effect on": "cell-free assay", "method": "competition with immobilised ligand", "concentration": "25 µM", "measurement": "remaining binding", "value": "86%"}
{"Compound": "CO[C@@H]1[C@H](N(C)C(=O)c2ccccc2)C[C@H]2O[C@]1(C)n1c3ccccc3c3c4c(c5c6ccccc6n2c5c31)C(=O)NC4", "target": "JAK2 JH1", "effect on": "enzyme activity", "action": "inhibitor", "concentration": "1 µM", "measurement": "inhibition", "value": "100%"}
{"Compound": "CN1CCN(C(=O)c2ccc(NC(=O)Nc3ccc(N(C)c4ccnc(Nc5ccc(CS(C)(=O)=O)cc5)n4)cc3)cc2)CC1", "target": "JAK2 JH1", "effect on": "cell-free assay", "method": "competition with immobilised ligand", "concentration": "1 µM", "measurement": "remaining binding", "value": "4.7%"}
{"Compound": "C1=C/COCc2cc(ccc2OCCN2CCCC2)Nc2nccc(n2)-c2cccc(c2)COC/1", "target": "JAK2 JH1", "effect on": "cell-free assay", "concentration": "0.1 µM", "measurement": "remaining signal", "value": "6.8%"}
{"Compound": "C#Cc1cc(-c2cc(Nc3nc(N[C@@H](C)c4ccc(F)cn4)ncc3Cl)n[nH]2)ccc1C=O", "target": "JAK2", "effect on": "enzyme activity", "action": "inhibitor", "concentration": "0.2 µM", "measurement": "inhibition", "value": "99.7%"}
{"Compound": "CCCCC(=O)Nc1ccc(-c2ccc3ncn(CCC)c(=O)c3c2)cn1", "target": "JAK2 JH1", "effect on": "binding", "method": "competition with immobilised ligand", "concentration": "0.5 µM", "measurement": "remaining binding", "value": "100%"}
{"Compound": "C[C@H]1CC[C@H](n2c3cnccc3c3cnc(Nc4ccc5c(n4)CCN(C(=O)CO)C5)nc32)CC1", "target": "JAK2 JH1", "effect on": "cell-free assay", "method": "competition with immobilised ligand", "concentration": "1 µM", "measurement": "remaining binding", "value": "50%"}
{"Compound": "COc1ccc2oc(-c3ccc4nc(N)oc4c3)c/c(=N\\c3ccccc3NC(=O)CCN)c2c1", "target": "JAK2", "effect on": "binding", "concentration": "1 µM", "measurement": "remaining binding", "value": "96%"}
{"Compound": "C=CC(=O)N1CCC([C@@H]2CCNc3c(C(N)=O)c(-c4ccc(Oc5ccccc5)cc4)nn32)CC1", "target": "JAK2 JH1", "effect on": "enzyme activity", "action": "inhibitor", "concentration": "1 µM", "measurement": "inhibition", "value": "12%"}
